Laboratory results taken from ChEMBL document CHEMBL4321880 (J Med Chem, 2020).

Assays:
Cytochrome P450 3A4 [1] = target: T1, Cytochrome P450 3A4 (Homo sapiens, UniProt P08684); assay: (§1) Induction of CYP3A4 in CRISPR/Cas9-mediated CYP3A5 knock-out and doxycycline-induced CYP3A4 overexpressing human AsPC1 cells assessed as increase in 1-hydroxymidazolam formation using midazolam as substrate pretreated with doxycycline for 24 hrs followed by incubation with compound at higher concentrations for 24 hrs by LC-MS/MS analysis; type: ADME, cell-based; details: aspc1, 24 h
T1 sequence (P08684 whole entry): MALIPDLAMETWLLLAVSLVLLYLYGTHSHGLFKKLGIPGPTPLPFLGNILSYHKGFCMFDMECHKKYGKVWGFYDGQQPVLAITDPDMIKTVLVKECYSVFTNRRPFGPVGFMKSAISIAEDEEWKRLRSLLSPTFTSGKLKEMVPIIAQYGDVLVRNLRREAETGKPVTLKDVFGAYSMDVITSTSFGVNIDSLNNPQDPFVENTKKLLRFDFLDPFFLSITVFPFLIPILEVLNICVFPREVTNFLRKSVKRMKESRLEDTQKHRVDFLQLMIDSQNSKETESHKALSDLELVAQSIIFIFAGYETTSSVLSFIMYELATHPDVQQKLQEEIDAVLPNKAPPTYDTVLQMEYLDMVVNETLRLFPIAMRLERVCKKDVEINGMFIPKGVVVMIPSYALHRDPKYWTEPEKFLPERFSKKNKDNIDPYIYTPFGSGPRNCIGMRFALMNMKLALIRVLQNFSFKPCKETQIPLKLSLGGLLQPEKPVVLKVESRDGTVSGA
Procedure, shortened: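 AsPC-1 CYP3A5−/− cells with Dox-inducible CYP3A4, 10,000 cells/well, induced with 100 ng/mL doxycycline. 24 h later given compound (16-point 1:2 series, 0.0003–10 μM) plus 5 μM midazolam, final DMSO 0.66%, for 24 h. Quenched with acetonitrile containing warfarin internal standard. 1-Hydroxymidazolam measured by LC-MS/MS and normalized to DMSO control (100%).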

CYP3A5 [2] = target: T2, CYP3A5 (Homo sapiens, UniProt P20815); assay: Inhibition of human recombinant CYP3A5 expressed in supersomes assessed as decrease in formation of D-luciferin using luciferin-IPA as substrate incubated for 10 mins in presence of NADPH by P450-Glo luminescence assay; details: probe luciferin-IPA
T2 sequence (P20815 whole entry): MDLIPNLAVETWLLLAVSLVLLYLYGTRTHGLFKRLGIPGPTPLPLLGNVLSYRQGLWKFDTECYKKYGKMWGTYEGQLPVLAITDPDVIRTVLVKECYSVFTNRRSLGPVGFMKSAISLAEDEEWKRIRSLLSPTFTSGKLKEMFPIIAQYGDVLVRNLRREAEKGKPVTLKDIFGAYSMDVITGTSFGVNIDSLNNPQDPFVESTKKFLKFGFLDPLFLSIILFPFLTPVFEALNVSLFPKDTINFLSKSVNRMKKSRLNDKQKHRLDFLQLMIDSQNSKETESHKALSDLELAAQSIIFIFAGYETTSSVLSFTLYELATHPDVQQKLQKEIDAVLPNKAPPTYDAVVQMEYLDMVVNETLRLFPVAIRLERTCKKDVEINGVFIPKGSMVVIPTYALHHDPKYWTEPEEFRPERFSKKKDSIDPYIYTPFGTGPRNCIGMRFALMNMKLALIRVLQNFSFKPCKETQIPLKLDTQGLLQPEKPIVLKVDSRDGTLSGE

CYP3A5 [3] = target: T2, CYP3A5; assay: Inhibition of human recombinant CYP3A5 expressed in supersomes assessed as decrease in formation of D-luciferin at 1.89 uM using luciferin-IPA as substrate incubated for 10 mins in presence of NADPH by P450-Glo luminescence assay relative to control; details: probe luciferin-IPA
Cytochrome P450 3A4 [4] = target: T1, Cytochrome P450 3A4; assay: Inhibition of human recombinant CYP3A4 expressed in supersomes assessed as decrease in formation of D-luciferin at 1.89 uM using luciferin-IPA as substrate incubated for 10 mins in presence of NADPH by P450-Glo luminescence assay relative to control; type: ADME; details: recombinant enzyme
Procedure, shortened: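 P450-Glo assay with supersomes containing POR, cytochrome b5 and recombinant human CYP3A4, 0.1 pmol enzyme. Run in 100 mM KPO4 pH 7.4 with 3 μM Luciferin-IPA, started with NADPH, 10 min at 37 °C. Detection reagent added for 20 min at room temperature, then luminescence read. Final DMSO 0.1%.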

Cytochrome P450 1A2 = target: T3, Cytochrome P450 1A2 (Homo sapiens, UniProt P05177); assay: Inhibition of CYP1A2 in human liver microsomes assessed as formation of hydroxytacrine at 1.85 uM using tacrine as substrate incubated for 10 mins in presence of NADPH by LC-MS/MS analysis; type: ADME
T3 sequence (P05177 whole entry): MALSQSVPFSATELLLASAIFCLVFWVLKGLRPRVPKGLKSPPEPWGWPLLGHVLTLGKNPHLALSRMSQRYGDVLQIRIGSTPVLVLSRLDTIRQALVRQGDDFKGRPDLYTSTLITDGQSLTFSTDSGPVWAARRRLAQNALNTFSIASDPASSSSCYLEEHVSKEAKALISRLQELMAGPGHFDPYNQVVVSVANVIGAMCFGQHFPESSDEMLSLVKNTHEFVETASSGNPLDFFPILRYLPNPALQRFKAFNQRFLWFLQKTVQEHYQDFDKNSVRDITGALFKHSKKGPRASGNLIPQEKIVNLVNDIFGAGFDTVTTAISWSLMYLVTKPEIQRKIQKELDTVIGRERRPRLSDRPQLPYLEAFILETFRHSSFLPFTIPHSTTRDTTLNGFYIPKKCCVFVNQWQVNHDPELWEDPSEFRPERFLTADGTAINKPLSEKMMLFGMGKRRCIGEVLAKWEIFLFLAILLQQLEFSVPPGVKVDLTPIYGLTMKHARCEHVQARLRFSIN
Procedure, shortened: (§2)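 Pooled human liver microsomes with 2 mM NADPH in 100 mM KPO4 pH 7.4, 5 mM MgCl2, 37 °C, technical triplicate, final DMSO 0.2%. Probe (substrate, level, protein, time): 1A2 tacrine 5 μM, 0.2 mg/mL, 10 min; 2B6 bupropion 100 μM, 0.25 mg/mL, 10 min; 2C8 amodiaquine 5 μM, 0.25 mg/mL, 10 min; 2C9 tolbutamide 100 μM, 0.5 mg/mL, 15 min; 2C19 mephenytoin 100 μM, 0.25 mg/mL, 60 min; 2D6 dextromethorphan 5 μM, 0.5 mg/mL, 10 min; 3A4 midazolam 2.5 μM or testosterone 50 μM, 0.25 mg/mL, 10 min. Methanol quench, metabolites measured by LC-MS/MS.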

Cytochrome P450 2B6 = target: T4, Cytochrome P450 2B6 (Homo sapiens, UniProt P20813); assay: Inhibition of CYP2B6 in human liver microsomes assessed as formation of hydroxybupropion at 1.85 uM using bupropion as substrate incubated for 10 mins in presence of NADPH by LC-MS/MS analysis; type: ADME; procedure, shortened: as §2
T4 sequence (P20813 whole entry): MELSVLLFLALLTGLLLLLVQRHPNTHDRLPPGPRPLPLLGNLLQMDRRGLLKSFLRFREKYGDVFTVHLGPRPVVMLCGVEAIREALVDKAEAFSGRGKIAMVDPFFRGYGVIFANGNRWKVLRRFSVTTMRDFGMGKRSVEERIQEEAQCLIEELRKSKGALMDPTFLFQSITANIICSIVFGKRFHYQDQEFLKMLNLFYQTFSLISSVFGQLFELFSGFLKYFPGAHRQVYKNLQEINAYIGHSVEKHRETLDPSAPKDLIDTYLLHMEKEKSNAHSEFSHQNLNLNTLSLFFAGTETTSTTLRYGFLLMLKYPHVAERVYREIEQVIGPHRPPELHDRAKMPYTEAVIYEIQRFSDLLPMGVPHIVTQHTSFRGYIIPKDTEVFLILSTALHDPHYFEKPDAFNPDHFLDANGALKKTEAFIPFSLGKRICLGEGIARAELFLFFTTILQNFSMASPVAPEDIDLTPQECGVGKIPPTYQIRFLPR

Cytochrome P450 2C8 = target: T5, Cytochrome P450 2C8 (Homo sapiens, UniProt P10632); assay: Inhibition of CYP2C8 in human liver microsomes assessed as formation of desethylamodiaquine at 1.85 uM using amodiaquine as substrate incubated for 10 mins in presence of NADPH by LC-MS/MS analysis; type: ADME; procedure, shortened: as §2
T5 sequence (P10632 whole entry): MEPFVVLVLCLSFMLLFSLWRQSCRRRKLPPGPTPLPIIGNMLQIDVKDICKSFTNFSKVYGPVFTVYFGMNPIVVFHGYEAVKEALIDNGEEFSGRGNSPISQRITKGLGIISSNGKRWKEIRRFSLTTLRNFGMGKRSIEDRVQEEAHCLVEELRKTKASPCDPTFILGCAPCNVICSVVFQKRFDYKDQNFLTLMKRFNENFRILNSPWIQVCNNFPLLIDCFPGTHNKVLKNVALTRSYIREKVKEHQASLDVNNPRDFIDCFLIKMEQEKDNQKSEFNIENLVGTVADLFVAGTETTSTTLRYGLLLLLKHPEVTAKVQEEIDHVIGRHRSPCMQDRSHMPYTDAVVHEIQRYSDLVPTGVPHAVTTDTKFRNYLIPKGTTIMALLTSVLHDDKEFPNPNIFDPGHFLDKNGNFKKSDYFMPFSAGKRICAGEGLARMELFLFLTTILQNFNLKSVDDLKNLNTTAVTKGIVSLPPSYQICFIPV

Cytochrome P450 2C9 = Cytochrome P450 2C9 (Homo sapiens, UniProt P11712); assay: Inhibition of CYP2C9 in human liver microsomes assessed as formation of alpha-hydroxytolbutamide at 1.85 uM using tolbutamide as substrate incubated for 15 mins in presence of NADPH by LC-MS/MS analysis; type: ADME; details: 0.25 h; procedure, shortened: as §2
Sequence of Cytochrome P450 2C9 (P11712 whole entry): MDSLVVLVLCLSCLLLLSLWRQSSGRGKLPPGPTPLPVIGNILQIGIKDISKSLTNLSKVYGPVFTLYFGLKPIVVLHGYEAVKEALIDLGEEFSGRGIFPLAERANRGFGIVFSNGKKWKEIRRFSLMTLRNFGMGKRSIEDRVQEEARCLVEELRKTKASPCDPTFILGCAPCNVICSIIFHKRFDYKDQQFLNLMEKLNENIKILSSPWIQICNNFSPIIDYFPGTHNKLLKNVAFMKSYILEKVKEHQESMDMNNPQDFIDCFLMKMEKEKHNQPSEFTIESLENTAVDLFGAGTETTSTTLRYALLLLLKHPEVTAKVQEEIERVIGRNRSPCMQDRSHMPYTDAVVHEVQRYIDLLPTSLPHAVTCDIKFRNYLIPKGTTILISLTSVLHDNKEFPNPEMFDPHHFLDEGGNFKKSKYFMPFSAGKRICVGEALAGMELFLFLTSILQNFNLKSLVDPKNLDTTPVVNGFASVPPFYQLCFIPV

Cytochrome P450 2C19 = Cytochrome P450 2C19 (Homo sapiens, UniProt P33261); assay: Inhibition of CYP2C19 in human liver microsomes assessed as formation of 4-hydroxymephenytoin at 1.85 uM using mephenytoin as substrate incubated for 60 mins in presence of NADPH by LC-MS/MS analysis; type: ADME; details: 1 h; procedure, shortened: as §2
Sequence of Cytochrome P450 2C19 (P33261 whole entry): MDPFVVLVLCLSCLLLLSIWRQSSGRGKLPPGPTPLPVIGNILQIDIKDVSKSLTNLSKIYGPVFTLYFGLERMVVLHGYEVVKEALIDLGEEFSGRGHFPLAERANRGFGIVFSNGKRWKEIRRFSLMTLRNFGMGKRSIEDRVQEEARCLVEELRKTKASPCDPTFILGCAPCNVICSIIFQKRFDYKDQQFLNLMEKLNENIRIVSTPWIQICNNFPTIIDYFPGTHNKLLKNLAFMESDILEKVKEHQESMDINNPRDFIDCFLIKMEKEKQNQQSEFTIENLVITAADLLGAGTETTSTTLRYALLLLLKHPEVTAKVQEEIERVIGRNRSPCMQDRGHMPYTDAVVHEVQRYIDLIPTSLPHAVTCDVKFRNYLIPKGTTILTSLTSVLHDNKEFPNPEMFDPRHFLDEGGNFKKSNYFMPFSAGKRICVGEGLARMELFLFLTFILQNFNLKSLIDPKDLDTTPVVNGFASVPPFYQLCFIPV

Cytochrome P450 2D6 = Cytochrome P450 2D6 (Homo sapiens, UniProt P10635); assay: Inhibition of CYP2D6 in human liver microsomes at 1.85 uM using dextromethorphan as substrate incubated for 10 mins in presence of NADPH by LC-MS/MS analysis; type: ADME; procedure, shortened: as §2
Sequence of Cytochrome P450 2D6 (P10635 whole entry): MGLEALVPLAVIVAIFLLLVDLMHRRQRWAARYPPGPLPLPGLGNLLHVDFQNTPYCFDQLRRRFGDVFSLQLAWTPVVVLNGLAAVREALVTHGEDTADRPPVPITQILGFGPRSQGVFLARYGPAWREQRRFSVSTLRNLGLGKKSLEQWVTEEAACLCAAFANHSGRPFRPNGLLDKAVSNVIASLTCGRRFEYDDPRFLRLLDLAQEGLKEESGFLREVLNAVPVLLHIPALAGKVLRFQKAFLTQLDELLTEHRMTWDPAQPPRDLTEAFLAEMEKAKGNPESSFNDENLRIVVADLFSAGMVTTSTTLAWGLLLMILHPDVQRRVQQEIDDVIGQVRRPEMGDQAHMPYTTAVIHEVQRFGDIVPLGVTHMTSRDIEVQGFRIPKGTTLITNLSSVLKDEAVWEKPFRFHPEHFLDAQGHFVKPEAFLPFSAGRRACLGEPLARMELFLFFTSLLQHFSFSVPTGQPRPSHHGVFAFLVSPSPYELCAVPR

Cytochrome P450 3A4 [5] = target: T1, Cytochrome P450 3A4; assay: Inhibition of CYP3A4 in human liver microsomes assessed as formation of 6-beta-hydroxytestosterone at 1.85 uM using testosterone as substrate incubated for 10 mins in presence of NADPH by LC-MS/MS analysis; type: ADME; procedure, shortened: as §2
Cytochrome P450 3A4 [6] = target: T1, Cytochrome P450 3A4; assay: as §1, with “Inhibition” for “Induction”, “decrease” for “increase”, “compound” for “compound at higher concentrations”; type: ADME, cell-based
Procedure, shortened: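 AsPC-1 CYP3A5−/− cells with Dox-inducible CYP3A4, 10,000 cells/well, induced with 100 ng/mL doxycycline. Quenched with acetonitrile containing warfarin internal standard. 1-Hydroxymidazolam measured by LC-MS/MS and normalized to DMSO control (100%).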

ASPC1 = assay: Increase in CYP3A4 expression in CRISPR/Cas9-mediated CYP3A5 knock-out and doxycycline-induced CYP3A4 overexpressing human AsPC1 cells at 1 uM after 24 hrs by Western blot analysis; type: ADME, cell-based; details: aspc1, 24 h
Procedure, shortened: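 Overexpression was induced with 100 ng/mL doxycycline. […] Blots were probed with anti-CYP3A4 K03 (also detects CYP3A5) and β-actin, with infrared dye secondaries. Bands were normalized to actin across triplicate gels, with DMSO set as 1.0.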

CCC(=O)O[C@]1(C(=O)CCl)[C@@H](C)C[C@H]2[C@@H]3CCC4=CC(=O)C=C[C@]4(C)[C@@]3(F)[C@@H](O)C[C@@]21C [CLOBETASOL PROPIONATE]
Activity (Cytochrome P450 3A4 [1]): Active | IC90 at 10 min (CYP3A5 [2]): 1800 nM | inhibition at 10 min, 1.89 µM (CYP3A5 [3]): 90% | inhibition (INH) (Cytochrome P450 3A4 [4]): Not Active | inhibition (INH) (Cytochrome P450 1A2): Not Active | inhibition (INH) (Cytochrome P450 2B6): Not Active | inhibition (INH) (Cytochrome P450 2C8): Not Active | inhibition (INH) (Cytochrome P450 2C9): Not Active | inhibition (INH) (Cytochrome P450 2C19): Not Active | inhibition (INH) (Cytochrome P450 2D6): Not Active | inhibition (INH) (Cytochrome P450 3A4 [5]): Not Active | IC50 (Cytochrome P450 3A4 [6]): Not Active | Activity (ASPC1): Not Active
